Source: ChEMBL document CHEMBL1157214, “Anti-HIV agents 45(1) and antitumor agents 205.(2) two new sesquiterpenes, leitneridanins A and B, and the cytotoxic and anti-HIV principles from Leitneria floridana” (J Nat Prod, 2000)
≈ marks a conversion by molar mass, not a printed value.

Assays:
KB = experiment: Cytotoxicity against human KB cells after 3 days by SRB assay; assay type: functional; conditions: 72 h, read-out: ED50 (the source's name)
Method in brief: (§1)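 Human tumour lines from the Lineberger Comprehensive Cancer Center (UNC-CH). Selected samples were then run over a dose range in triplicate for three days. Growth was read by SRB absorbance at 562 nm. ED50 is the concentration giving a 50% fall in absorbance versus untreated cells.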

A549 = experiment: Cytotoxicity against human A549 cells after 3 days by SRB assay; assay type: functional; conditions: A549, 72 h, read-out: ED50 (the source's name); method in brief: as §1
HCT-8 = experiment: Cytotoxicity against human HCT8 cells after 3 days by SRB assay; assay type: functional; conditions: HCT-8, 72 h, read-out: ED50 (the source's name); method in brief: as §1
CAKI-1 = experiment: Cytotoxicity against human CAKI1 cells after 3 days by SRB assay; assay type: functional; conditions: CAKI-1, 72 h, read-out: ED50 (the source's name); method in brief: as §1
MCF7 = experiment: Cytotoxicity against human MCF7 cells after 3 days by SRB assay; assay type: functional; conditions: MCF7, 72 h, read-out: ED50 (the source's name); method in brief: as §1
SK-MEL-2 = experiment: Cytotoxicity against human SK-MEL-2 cells after 3 days by SRB assay; assay type: functional; conditions: for EC50: Homo sapiens, SK-MEL-2, 72 h, read-out: ED50 (the source's name)
[1] = tested on: Human immunodeficiency virus; experiment: Inhibition of HIV replication in human H9 cells; assay type: functional, organism-based; conditions: Human immunodeficiency virus 1, H9
H9 = experiment: Growth inhibition of human H9 cells; assay type: cell-based
[2] = Therapeutic index, ratio of IC50 for human H9 cells to EC50 for HIV; assay type: cell-based; conditions: read-out: Ratio IC50/EC50

Row | EC50 [1] | Structure (SMILES) | EC50 (KB) | EC50 (A549) | EC50 (HCT-8) | EC50 (CAKI-1) | EC50 (MCF7) | EC50 (SK-MEL-2) | inhibition (INH) (SK-MEL-2) | IC50 (H9) | selectivity ratio [2]
1 | – | COc1cc2nccc3c4ccccc4n(c1=O)c23 [5-METHOXYCANTHINONE] | 2.9 µg/mL (≈ 11.6 µM) | 3.1 µg/mL (≈ 12.4 µM) | 2.5 µg/mL (≈ 9.99 µM) | 4.4 µg/mL (≈ 17.6 µM) | 5 µg/mL (≈ 20 µM) | 17 µg/mL (≈ 67.9 µM) | – | – | –
2 | – | CC[C@](C)(OC(C)=O)C(=O)O[C@H]1C(=O)O[C@@H]2C[C@H]3C(C)=CC(=O)[C@@H](O)[C@]3(C)[C@H]3[C@@H](O)[C@H](O)[C@@]4(C)OC[C@]32[C@@H]14 [QUASSIMARIN] | 0.06 µg/mL (≈ 0.112 µM) | 0.03 µg/mL (≈ 0.0559 µM) | 0.012 µg/mL (≈ 0.0224 µM) | 0.05 µg/mL (≈ 0.0932 µM) | 0.006 µg/mL (≈ 0.0112 µM) | 0.05 µg/mL (≈ 0.0932 µM) | – | – | –
3 | – | CC[C@@H](C)C(=O)O[C@H]1C(=O)O[C@@H]2C[C@H]3C(C)=CC(=O)[C@@H](O)[C@]3(C)[C@H]3[C@@H](O)[C@H](O)[C@]4(C)OC[C@]32[C@@H]14 [SIMALIKALACTONE D] | 0.018 µg/mL (≈ 0.0376 µM) | 0.04 µg/mL (≈ 0.0836 µM) | 0.013 µg/mL (≈ 0.0272 µM) | 0.26 µg/mL (≈ 0.543 µM) | 0.014 µg/mL (≈ 0.0293 µM) | 0.13 µg/mL (≈ 0.272 µM) | – | – | –
4 | 0.256 µg/mL (≈ 1.02 µM) | COc1cnc2ccc(=O)n3c4ccccc4c1c23 | 3.6 µg/mL (≈ 14.4 µM) | 4.3 µg/mL (≈ 17.2 µM) | 3.6 µg/mL (≈ 14.4 µM) | 3.6 µg/mL (≈ 14.4 µM) | 13.5 µg/mL (≈ 53.9 µM) | > 20 µg/mL | 46% | > 100 µg/mL | > 391
